The chains are these.
B1: tRNA (parent)
chain: CUCUCGGUAGCCAAGUUGGUUUAAGGCGCAAGACUUUAAUUUAUCACUACGAAAUCUUGAGAUCGGGCGUUCGACUCGCCCCCGGGAGAUUUUUUCCUCGAGCAA

Variants at the floor of the assay were thinned out.

In this data set the parent is B1. The data set can be described thus: nonsense suppression (GFP-seq) (ratio to wild type); higher = more function; SUP4oc tRNA, yeast GFP reporter sort-seq. In outline: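 Sorted GFP/RFP bins of yeast were each Illumina-sequenced with a phred ≥30 cutoff; the cells held a genome-integrated ochre-suppressor tRNA variant from a library with ~3% random mutations, a galactose-driven GFP ochre reporter, and RFP. Culture was in raffinose/galactose medium containing 80 mg/L adenine. Nonsense suppression, termed GFPSEQ, is the median GFP/RFP of the bins weighted by each variant's estimated cell share per bin, relative to the unmutated parent tRNA, for variants reaching ≥100 reads and ≥30 cells.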
CUCUCGGUAGCCAAGUUGGUUUAAGGCGCAUGACUUUAAUUUAUCACUACGAAACCUUGAGAUCGGGCGUUCGACUCGCCCCCGGGAGAUUUUUUCCUCGAGCAA [A31U U55C]: the nonsense suppression is 0.0547. For the variant CUCUCGGUAGCCAAGUUGGUUUAAGGCGCAUGACUUUAAUUUAUCACUACGAAAUCUUCAGAUCGGGCGUUCGACUCGCCCCCGGGAGAUUUUUUCCUCGAGCAA [A31U G59C], the nonsense suppression is at most 0.026. With CUCUCGGUAGCCAAGUUGGUUUAAGGCGCAGGACUUUAAUUUAUCACUACGAAAUCUUGAGAGCGGGCGUUCGACUCGCCCCCGGGAGAUUUUUUCCUCGAGCAA [A31G U63G] the figure was 0.0741. To CUCUCGGUAGCCAAGUUGGUUUAAGGCGCAGGACUUUAAUUUAUCACUACGAAAUCUUGAGAACGGGCGUUCGACUCGCCCCCGGGAGAUUUUUUCCUCGAGCAA [A31G U63A] belongs 0.684. For CUCUCGGUAGCCAAGUUGGUUUAAGGCGCAGGACUUUAAUUUAUCACUACGAAAUCUUGAGACCGGGCGUUCGACUCGCCCCCGGGAGAUUUUUUCCUCGAGCAA [A31G U63C], the nonsense suppression came out at 0.333. To CUCUCGGUAGCCAAGUUGGUUUAAGGCGCAUGACUUUAAUUUAUCACUACGAAAUCUUGAGAUCGGGCGUUCGACUCGCCAGCGGGAGAUUUUUUCCUCGAGCAA [A31U C81A C82G] belongs at most 0.026; to CUCUCGGUAGCCAAGUUGGUUUAAGGCGCAGGACUUUAAUUUAUCACUACGAAAUCUUGAGAUCGGGCGUACAACUUGCCCCCGGGAGAUUUUUUCCUCGAGCAA [A31G U71A G73A C77U], at most 0.026; to CUCUCGGUAGCCAAGUUGGUUUAAGGCGCAUGACUUUAAUUUAUCACUACGAAAGCUUGAGAUCGGCCGUUCGACUCGCCCCCGGGAGAUUUUUUCCUCGAGCAA [A31U U55G G67C], at most 0.026. On to CUCUCGGUAGCCAAGUUGGUUUAAGGCGCAUGACUUUAAUUUAUCACUACGAAAUCUUGAGAUCGGGCGUUCGACUCGCCUCCGGGAGAUUUUUUCCUCGAGCAA [A31U C81U], for which the nonsense suppression stood at 0.0322.

Take CUCUCGGUAGCCAAGUUGGUUUAAGGCGCAGGACUUUAAUUUAUCACUACGAAAUCUUGAGAUCGGGCGUGCGACUCGCCCCCGGGAGAUUUUUUCCUCGAGCAA [A31G U71G]: the nonsense suppression was at most 0.026. Consider CUCUCGGUAGCCAAGUUGGUUUAAGGCGCAUGACUUUAAUUUAUCACUACGAAAUCUUGAGAUCGGGCGUUCGAAUCGCCCCCGGGAGAUUUUUUCCUCGAGCAA [A31U C75A], for which the nonsense suppression was 0.758. With CUCUCGGUAGCCAAGUUGGUUUAAGGCGCAUGACUUUAAUUUAUCACUACGAAAUCUUGAGAUCGGGCGUUCUACUCGCCCCCGGGAGAUUUUUUCCUCGAGCAA [A31U G73U] the figure was at most 0.026; with CUCUCGGUAGCCAAGUUGGUUUAAGGCGCAUGACUUUAAUUUAUCACUACGAAAUCAUGAGAUCGGGCGUUCGACUCGCCCCCGGGAGAUUUUUUCCUCGAGCAA [A31U U57A], 0.963. To CUCUCGGUAGCCAAGUUGGUUUAAGGCGCAUGACUUUAAUUUAUCACUACGAAAUCUUGAGAUUGGGCGUUUGACUCGCCCCCGGGAGAUUUUUUCCUCGAGCAA [A31U C64U C72U] belongs at most 0.026; to CUCUCGGUAGCCAAGUUGGUUUAAGGCGCAUGACUUUAAUUUAUCACUACGAAAUCUUGAGAACGGGCGUUCGACUCGCCCCCGGGAGAUUUUUUCCUCGAGCAA [A31U U63A], 0.0391; to CUCUCGGUAGCCAAGUUGGUUUAAGGCGCAUGACUUUAAUUUAUCACUACGAAAUAUUGAGAUCGGGCGCUCGACUCGCCCCCGGGAGGUUUUUUCCUCGAGCAA [A31U C56A U70C A89G], at most 0.026. To CUCUCGGUAGCCAAGUUGGUUUAAGGCGCAUGACUUUAAUUUAUCACUACGAAAUCUUGCGAUCGGGCGUUCGACUCGCCCCCGGGAGAUUUUUUCCUCGAGCAA [A31U A60C] belongs 0.0348; to CUCUCGGUAGCCAAGUUGGUUUAAGGCGCAUGACUUUAAUUUAUCACUACGAAAUCUUGUGAUCGGGCGUUCGACUCGCCCCCGGGAGAUUUUUUCCUCGAGCAA [A31U A60U], 0.647; to CUCUCGGUAGCCAAGUUGGUUUAAGGCGCAUGACUUUAAUUUAUCACUACGAAAUCUUGAGAUCGGGCGUUCGACUCGCCCCCGAGAGAUUUUUUCCUCGAGCAA [A31U G85A], 0.164.

Take CUCUCGGUAGCCAAGUUGGUUUAAGGCGCAUGACUUUAAUUUAUCACUACGAAAUCUUGAUAUCGGGCGUUCGACUCGCCCCCGGGAGAUUUUUUCCUCGAGCAA [A31U G61U]: the nonsense suppression was found to be 0.0345. On to CUCUCGGUAGCCAAGUUGGUUUAAGGCGCAUGACUUUAAUUUAUCACUACGAAAUCUUAAGAUCGGGCGUUCGACUCGCUCCCGGGAGAUUUUUUCCUCGAGCAA [A31U G59A C80U], for which the nonsense suppression is at most 0.026. Turning to CUCUCGGUAGCCAAGUUGGUUUAAGGCGCAUGACUUUAAUUUAUCACUACGAAAUCUUGCGAUCGCGCGAUCGACUCGCCCCCGAGAGAUUUUUUCCUCGAGCAA [A31U A60C G66C U70A G85A], the nonsense suppression was at most 0.026.

Regarding CUCUCGGUAGCCAAGUUGGUUUAAGGCGCAUGACUUUAAUUUAUCACUACGAAAUCUUGAGAUCGGGCGUUCCACUCGCCGCCGGGAGAUUUUUUCCUCGAGCAA [A31U G73C C81G], the nonsense suppression was at most 0.026.

For the variant CUCUCGGUAGCCAAGUUGGUUUAAGGCGCAUGACUUUAAUUUAUCACUACGAAAUCUUGAGUUCGGGCGUUCGACUCGCCCCCGGGAGAUUUUUUCCUCGAGCAA [A31U A62U], the nonsense suppression is 0.0539. To CUCUCGGUAGCCAAGUUGGUUUAAGGCGCAGGACUUUAAUUUAUCACUACGAAAUCUUGAGAUCGGGCGCUCGACUCGCCCCCGGGAGAUUUUUUCCUCGAGCAA [A31G U70C] belongs 0.0279; to CUCUCGGUAGCCAAGUUGGUUUAAGGCGCAUGACUUUAAUUUAUCACUACGAAAUCUUGCGAUCGGGCGUUCGAAUCGCCCCCGGGAGAUUUUUUCCUCGAGCAA [A31U A60C C75A], 0.184; to CUCUCGGUAGCCAAGUUGGUUUAAGGCGCAUGACUUUAAUUUAUCACUACGAAAUCUUGAGAUCGGGCGUUCGACUCGCCCCCGGGAGAUUUUUUCCUCGAGCAA [A31U], 0.177.

Source of the values: the RNAGym collection of RNA variant scans (doi:10.1101/gad.245936.114).
